The values below come from ChEMBL document CHEMBL1125874, “N-(4-Isoxazolylthiazol-2-yl)oxamic acid derivatives as potent orally active antianaphylactic agents” (1991).

Each structure is given as a SMILES string. Active and inactive are the calls of the source.

Test [1] concerns Rattus norvegicus. As to the kind of experiment: Antianaphylactic activity against IgE-mediated rat passive cutaneous anaphylaxis (PCA) model after intraperitoneal administration. The test is classed as functional. To be noted: ip. The essentials:
(§1)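 Female Sprague-Dawley rats (~200 g) received rat anti-ovoalbumin IgE antiserum intradermally at four back sites. Drug in 2% gum arabic given po (10 mL/kg) 10 min or ip (5 mL/kg) 5 min before challenge. Blue-spot area measured at 30 min versus vehicle controls. ED50 by linear regression on at least three doses.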

In test [2] the test system is Rattus norvegicus. Description: Antianaphylactic activity against IgE-mediated rat passive cutaneous anaphylaxis (PCA) model after oral administration. It is filed as functional. The essentials:
as §1

The subject of test [3] is Cavia porcellus. As to the kind of experiment: Aantianaphylactic activity at the bronchopulmonary level against IgG-mediated APA model of guinea pig when administered intraperitoneally. The test is classed as functional. To be noted: ip. The essentials: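 Guinea pigs (either sex, 300-400 g) sensitized by a single ip dose of ovoalbumin in liquid petrolatum (20 mg/mL). Tested 3 weeks later. Drug given ip in 2% gum arabic (5 mL/kg) 30 min before aerosol challenge with 2% ovoalbumin. Read-out is delay to severe dyspnea in seconds, with 3 min cutoff. ED50 by linear regression.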

The species named for test [4] is Cavia porcellus. Description: Inhibitory effect on Antigen-induced SRS-A (slow reacting substance of anaphylaxis) like material release from sensitized guinea pig lung fragments at a concentration of 10 E -4 M. The test is classed as functional. The essentials:
(§2)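 Lungs from ovoalbumin-sensitized guinea pigs were taken at 3 weeks and minced in Krebs' solution (0.1 g tissue/mL). Suspension incubated 15 min at 37 °C. Drug added, then ovoalbumin 1 μg 5 min later, for 15 min at 37 °C. SRS-A-like activity of the filtrate assayed on isolated guinea pig ileum, as % inhibition versus saline controls.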

For test [5], the species on record is Cavia porcellus. As to the kind of experiment: Inhibitory effect on Antigen-induced SRS-A (slow reacting substance of anaphylaxis) like material release from sensitized guinea pig lung fragments at a concentration of 10 E -5 M. The test is classed as functional. The essentials:
as §2

The species entered for test [6] is Cavia porcellus. Description: Inhibitory effect on Antigen-induced SRS-A (slow reacting substance of anaphylaxis) like material release from sensitized guinea pig lung fragments at a concentration of 10 E -6 M. It is filed as functional. Summed up: as §2
Test [7] relates to Rattus norvegicus. As to the kind of experiment: Antianaphylactic activity against IgE-mediated rat PCA model after oral administration; Not active. It is filed as functional, organism-based. The essentials:
as §1

The test system of test [8] is Rattus norvegicus. Description: Antianaphylactic activity at the bronchopulmonary level against IgE-mediated rat PPA model when administered intravenously. The test is classed as functional. To be noted: iv. Summed up:
(§3)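 Rats passively sensitized iv with anti-ovoalbumin serum (1 mL/rat). Challenge was iv ovoalbumin 4 mg/kg. Bronchoconstriction measured as air overflow (Konzett-Rössler). Drug given po in 2% gum arabic (10 mL/kg) 30 min before, or iv in 10% DMSO (1 mL/kg) 15 min before. ED50 by linear regression.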

Test [9] relates to Rattus norvegicus. As to the kind of experiment: Antianaphylactic activity at the bronchopulmonary level against IgE-mediated rat PPA model when administered orally. It is filed as functional. To be noted: po. The essentials:
as §3

The species entered for test [10] is Cavia porcellus. Description: Inhibitory effect on Antigen-induced SRS-A (slow reacting substance of anaphylaxis) like material release from sensitized guinea pig lung fragments at a concentration of 10 E -8 M. The test is classed as functional. The essentials: as §2
The species entered for test [11] is Cavia porcellus. As to the kind of experiment: Inhibitory effect on Antigen-induced SRS-A (slow reacting substance of anaphylaxis) like material release from sensitized guinea pig lung fragments at a concentration of 10 E -7 M. The test is classed as functional. Summed up: as §2

As a reminder, the ED50 is the dose at which the effect has come halfway, by size or by number of responders. Take `Cc1cc(-c2csc(NC(=O)C(=O)O)n2)no1.NCCCC[C@H](N)C(=O)O`: the ED50 amounted to 1.7 mg/kg in the test with Rattus norvegicus [1] and 17 mg/kg in the test on Rattus norvegicus [2].

Take `CCOC(=O)C(=O)Nc1nc(-c2cc(C)no2)cs1`: the ED50 with Rattus norvegicus [1] was 0.2 mg/kg; with Rattus norvegicus [2], 0.7 mg/kg.

On to `CCOCCOC(=O)C(=O)Nc1nc(-c2c(-c3ccccc3)noc2C)cs1`, for which the ED50 is > 10 mg/kg in the test on Rattus norvegicus [1] and > 100 mg/kg in the test on Rattus norvegicus [2].

`CCOCCOC(=O)C(=O)Nc1nc(-c2cc(CO)on2)cs1`: the ED50 in the test on Rattus norvegicus [1] was 1.8 mg/kg; with Rattus norvegicus [2], 14 mg/kg.

On to `CCOCCOC(=O)C(=O)Nc1nc(-c2cc(Br)no2)cs1`, for which the ED50 in the test with Rattus norvegicus [1] is 11 mg/kg; with Rattus norvegicus [2] it was > 30 mg/kg.

Turning to `CC(C)(C)OC(=O)C(=O)Nc1nc(-c2cc(-c3ccccc3)no2)cs1`, the results for the ED50 in the test with Rattus norvegicus [1] and with Rattus norvegicus [2] were 9 mg/kg and 7 mg/kg, respectively.

For `NCCO.O=C(O)C(=O)Nc1nc(-c2cc(-c3ccccc3)no2)cs1`, the ED50 in the test on Rattus norvegicus [1] turned out to be 0.24 mg/kg; with Rattus norvegicus [2] it was 0.6 mg/kg.

On to `NCCO.O=C(O)C(=O)Nc1nc(-c2cc(Br)no2)cs1`, for which the ED50 is 7 mg/kg with Rattus norvegicus [1] and > 30 mg/kg in the test on Rattus norvegicus [2].

Turning to `CCOCCOC(=O)C(=O)Nc1nc(-c2cc(C)on2)cs1`, the ED50 with Rattus norvegicus [1] was found to be 1.3 mg/kg; in the test on Rattus norvegicus [2], 2 mg/kg.

The Inhibition is the change of the read-out against control, counted positive when it falls. `O=C([O-])c1cc(=O)c2c(OCC(O)COc3cccc4oc(C(=O)[O-])cc(=O)c34)cccc2o1.[Na+].[Na+]` [CROMOLYN SODIUM]: the ED50 is > 1000 mg/kg in the test with Cavia porcellus [3], 12 mg/kg in the test with Rattus norvegicus [1], 0.82 mg/kg in the test with Rattus norvegicus [8] and > 100 mg/kg in the test on Rattus norvegicus [9]. In addition, the figures for the Inhibition in the test filed under Cavia porcellus [4], in the test filed under Cavia porcellus [5] and in the test filed under Cavia porcellus [6] were 46%, 38% and 20%, respectively. Moreover, the ED50 entry in the test on Rattus norvegicus [7] is “inactive”.

On to `NCCO.O=C(O)C(=O)Nc1nc(-c2cc(-c3ccccc3)on2)cs1`, for which the figures for the ED50 in the test with Rattus norvegicus [1] and in the test with Rattus norvegicus [2] were 0.23 mg/kg and 2.6 mg/kg, respectively.

With `O=C(Nc1nc(-c2cc(-c3c(F)cccc3Cl)no2)cs1)C(=O)OCc1ccccc1`, the ED50 in the test with Rattus norvegicus [1] and with Rattus norvegicus [2] was > 30 mg/kg in each case.

In the case of `CCOCCOC(=O)C(=O)Nc1nc(-c2conc2C)cs1`, the ED50 in the test with Rattus norvegicus [1] and with Rattus norvegicus [2] was > 100 mg/kg each time.

Take `CCOCCOC(=O)C(=O)Nc1nc(-c2cc(C(=O)OCC)no2)cs1`: the figures for the ED50 in the test with Rattus norvegicus [1] and in the test on Rattus norvegicus [2] were 0.08 mg/kg and 1.9 mg/kg, respectively.

Take `NCCO.O=C(O)C(=O)Nc1nc(-c2cc(-c3c(F)cccc3Cl)no2)cs1`: the ED50 is 2.4 mg/kg in the test on Rattus norvegicus [1] and > 30 mg/kg in the test with Rattus norvegicus [2].

As for `CCOC(=O)C(=O)Nc1nc(-c2cc(Br)no2)cs1`, the ED50 was 12 mg/kg in the test on Rattus norvegicus [1] and > 100 mg/kg with Rattus norvegicus [2].

On to `O=C(O)C(=O)Nc1nc(-c2cc(Br)no2)cs1`, for which the ED50 with Rattus norvegicus [1] was 3 mg/kg; in the test with Rattus norvegicus [2], > 30 mg/kg.

Turning to `NCCCC[C@H](N)C(=O)O.O=C(O)C(=O)Nc1nc(-c2cc(-c3ccccc3)no2)cs1`, the ED50 in the test with Rattus norvegicus [1] is 0.24 mg/kg; in the test with Rattus norvegicus [2] it was 2.4 mg/kg.

As for `Cc1cc(-c2csc(NC(=O)C(=O)O)n2)on1.NCCCC[C@H](N)C(=O)O`, the ED50 with Rattus norvegicus [1] is 0.3 mg/kg; in the test with Rattus norvegicus [2], 6 mg/kg.

In the case of `CCOCCOC(=O)C(=O)Nc1nc(-c2cc(C)no2)cs1` [ASOBAMAST], the ED50 in the test with Cavia porcellus [3] is 185 mg/kg; in the test with Rattus norvegicus [1], 0.04 mg/kg; with Rattus norvegicus [2], 1.3 mg/kg; in the test with Rattus norvegicus [8], 0.09 mg/kg; in the test with Rattus norvegicus [9] it was 4.7 mg/kg. Also, the Inhibition in the test filed under Cavia porcellus [5] worked out at 52%; in the test listed under Cavia porcellus [6], 48%; in the test filed under Cavia porcellus [10] it was 18%; in the test listed under Cavia porcellus [11] it was 43%.

Turning to `CCOCCOC(=O)C(=O)Nc1nc(-c2cc(COC)no2)cs1`, the ED50 stood at 2.4 mg/kg in the test with Rattus norvegicus [1] and 0.7 mg/kg in the test with Rattus norvegicus [2].

Take `COCCOC(=O)C(=O)Nc1nc(-c2cc(Br)no2)cs1`: the figures for the ED50 with Rattus norvegicus [1] and in the test on Rattus norvegicus [2] were 7 mg/kg and > 100 mg/kg, respectively.

Regarding `CCOCCOC(=O)C(=O)Nc1nc(-c2cc(OC)no2)cs1`, the results for the ED50 with Rattus norvegicus [1] and in the test on Rattus norvegicus [2] were 3 mg/kg and 11 mg/kg, respectively.

Consider `NCCO.O=C(O)C(=O)Nc1nc(-c2conc2-c2c(F)cccc2Cl)cs1`, for which the ED50 is 30 mg/kg in the test with Rattus norvegicus [1] and > 100 mg/kg in the test with Rattus norvegicus [2].

For `NCCCC[C@H](N)C(=O)O.O=C(O)C(=O)Nc1nc(-c2cc(Br)no2)cs1`, the ED50 amounted to 0.5 mg/kg in the test on Rattus norvegicus [1] and 8 mg/kg in the test with Rattus norvegicus [2].

Consider `CCOCCOC(=O)C(=O)Nc1nc(-c2cc(Cl)no2)cs1`, for which the ED50 in the test with Rattus norvegicus [1] is 6 mg/kg; in the test on Rattus norvegicus [2], > 30 mg/kg.

As to `NCCO.O=C(O)C(=O)Nc1nc(-c2cc(CO)on2)cs1`, the results for the ED50 in the test with Rattus norvegicus [1] and in the test on Rattus norvegicus [2] were > 100 mg/kg and > 30 mg/kg, respectively.

Regarding `CCOCCOC(=O)C(=O)Nc1nc(-c2c(-c3c(F)cccc3Cl)noc2C)cs1`, the ED50 in the test on Rattus norvegicus [1] is > 10 mg/kg; in the test on Rattus norvegicus [2], > 30 mg/kg.

As to `NCCCC[C@H](N)C(=O)O.O=C(O)C(=O)Nc1nc(-c2conc2-c2ccccc2)cs1`, the ED50 in the test on Rattus norvegicus [1] and in the test on Rattus norvegicus [2] was > 100 mg/kg throughout.

As for `NCCO.O=C(O)C(=O)Nc1nc(-c2cc(Cl)no2)cs1`, the 50% effective dose (ED50) in the test on Rattus norvegicus [1] and in the test on Rattus norvegicus [2] was > 30 mg/kg in each case.

As to `COc1cc(-c2csc(NC(=O)C(=O)O)n2)on1.NCCO`, the ED50 with Rattus norvegicus [1] turned out to be 1.2 mg/kg; in the test with Rattus norvegicus [2] it was 8 mg/kg.

With `CCOCCOC(=O)C(=O)Nc1nc(-c2cc(-c3c(F)cccc3Cl)no2)cs1`, the ED50 in the test on Rattus norvegicus [1] was 1.1 mg/kg; in the test with Rattus norvegicus [2], > 30 mg/kg.

For the compound `CCOCCOC(=O)C(=O)Nc1nc(-c2cc(OCc3ccccc3)no2)cs1`, the figures for the 50% effective dose (ED50) in the test on Rattus norvegicus [1] and in the test on Rattus norvegicus [2] were 3.7 mg/kg and > 100 mg/kg, respectively.

With `CCOCCOC(=O)C(=O)Nc1nc(-c2cc(Br)no2)c(CC)s1`, the values for the ED50 in the test with Rattus norvegicus [1] and in the test on Rattus norvegicus [2] were 3 mg/kg and 9 mg/kg, respectively.

Take `NCCO.O=C(O)C(=O)Nc1nc(-c2cc(CO)no2)cs1`: the ED50 in the test on Rattus norvegicus [1] stood at 0.007 mg/kg; in the test on Rattus norvegicus [2], 0.7 mg/kg.

Consider `CCOCCOC(=O)C(=O)Nc1nc(-c2cc(-c3ccccc3)on2)cs1`, for which the ED50 turned out to be 0.2 mg/kg in the test with Rattus norvegicus [1] and 13 mg/kg with Rattus norvegicus [2].
